Experimental data reported in ChEMBL document CHEMBL1149444, “Discovery of imidazo[1,2-b][1,2,4]triazines as GABA(A) alpha2/3 subtype selective agonists for the treatment of anxiety” (J Med Chem, 2006).
The source made the active and inactive calls. The rule behind the calls is not given here.

Legend:
[1] = molecular target: GABA-A receptor; alpha-1/beta-3/gamma-2 (Homo sapiens) (UniProt P14867+P18507+P28472); assay: Efficacy against recombinant human GABAA alpha1 receptor plus beta3gamma2 expressed in L(tk-) cells by whole cell patch clamp method relative to chlordiazepoxide; type: functional, cell-based
How it was run: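 Whole-cell patch clamp on L(tk-) cells stably expressing the receptor (alpha plus beta3gamma2). GABA applied at an EC20-equivalent concentration. Modulation of the current measured with increasing test concentrations. Efficacy expressed relative to the maximal chlordiazepoxide response (set at 1.00) or as a percentage.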

[2] = molecular target: T1, GABA-A receptor; alpha-1/beta-3/gamma-2 (Homo sapiens, UniProt P14867+P18507+P28472); assay: Displacement of [3H]Ro 15-1788 from recombinant human GABAA alpha-1 receptor plus beta3gamma2 expressed in L(tk-) cells; type: cell-based
T1 sequence (P14867 whole entry): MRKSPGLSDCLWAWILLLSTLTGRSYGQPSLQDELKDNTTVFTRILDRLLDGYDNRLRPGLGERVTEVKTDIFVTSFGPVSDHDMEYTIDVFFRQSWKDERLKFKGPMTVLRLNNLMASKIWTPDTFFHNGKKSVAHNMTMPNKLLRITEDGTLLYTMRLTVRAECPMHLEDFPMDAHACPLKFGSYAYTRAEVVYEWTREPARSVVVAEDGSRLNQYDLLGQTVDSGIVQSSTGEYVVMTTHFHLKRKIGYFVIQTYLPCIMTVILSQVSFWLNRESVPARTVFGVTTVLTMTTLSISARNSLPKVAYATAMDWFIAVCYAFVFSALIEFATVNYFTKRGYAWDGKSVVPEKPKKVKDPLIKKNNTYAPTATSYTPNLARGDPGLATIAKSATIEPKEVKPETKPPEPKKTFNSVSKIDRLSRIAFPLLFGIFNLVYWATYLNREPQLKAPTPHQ
T1 sequence (P18507 whole entry): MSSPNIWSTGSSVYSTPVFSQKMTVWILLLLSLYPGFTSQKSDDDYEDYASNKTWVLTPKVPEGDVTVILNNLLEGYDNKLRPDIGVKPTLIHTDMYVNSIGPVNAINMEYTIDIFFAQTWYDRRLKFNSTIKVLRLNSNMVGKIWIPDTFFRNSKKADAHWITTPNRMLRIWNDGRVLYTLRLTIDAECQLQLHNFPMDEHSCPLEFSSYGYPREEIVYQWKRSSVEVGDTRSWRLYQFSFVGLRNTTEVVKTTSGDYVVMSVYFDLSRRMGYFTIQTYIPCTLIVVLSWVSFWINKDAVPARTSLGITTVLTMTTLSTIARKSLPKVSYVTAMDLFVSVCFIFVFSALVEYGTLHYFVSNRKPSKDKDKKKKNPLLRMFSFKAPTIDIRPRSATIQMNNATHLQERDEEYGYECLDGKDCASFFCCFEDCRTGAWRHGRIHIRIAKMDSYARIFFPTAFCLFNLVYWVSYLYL
T1 sequence (P28472 whole entry): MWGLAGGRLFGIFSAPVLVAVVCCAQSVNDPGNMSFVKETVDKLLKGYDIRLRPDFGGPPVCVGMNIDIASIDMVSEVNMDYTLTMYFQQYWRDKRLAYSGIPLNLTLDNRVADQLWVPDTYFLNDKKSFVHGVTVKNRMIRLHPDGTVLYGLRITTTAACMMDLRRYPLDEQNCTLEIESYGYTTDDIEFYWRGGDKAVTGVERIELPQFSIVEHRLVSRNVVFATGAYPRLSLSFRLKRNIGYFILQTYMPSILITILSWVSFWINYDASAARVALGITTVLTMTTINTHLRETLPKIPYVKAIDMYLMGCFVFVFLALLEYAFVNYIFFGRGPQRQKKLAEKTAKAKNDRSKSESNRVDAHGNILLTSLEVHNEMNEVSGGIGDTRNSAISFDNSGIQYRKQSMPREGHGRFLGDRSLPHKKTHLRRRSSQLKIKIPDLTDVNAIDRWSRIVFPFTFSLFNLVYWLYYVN

[3] = species on record: Rattus norvegicus; assay: Plasma concentration in rat; type: ADME, organism-based; conditions: in vivo
How it was run: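 Central benzodiazepine receptor occupancy in rat after oral dosing, measured by displacement of [3H]Ro15-1788 binding. Plasma concentration was measured at the dose giving 50% occupancy.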

[4] = molecular target: T2, GABA-A receptor; alpha-5/beta-3/gamma-2 (Homo sapiens, UniProt P18507+P28472+P31644); assay: Displacement of [3H] Ro15-1788 from recombinant human GABAA alpha-5 receptor plus beta3gamma2 expressed in L(tk-) cells; type: cell-based
T2 sequence (P18507 whole entry): T1 sequence (P18507 whole entry)
T2 sequence (P28472 whole entry): T1 sequence (P28472 whole entry)
T2 sequence (P31644 whole entry): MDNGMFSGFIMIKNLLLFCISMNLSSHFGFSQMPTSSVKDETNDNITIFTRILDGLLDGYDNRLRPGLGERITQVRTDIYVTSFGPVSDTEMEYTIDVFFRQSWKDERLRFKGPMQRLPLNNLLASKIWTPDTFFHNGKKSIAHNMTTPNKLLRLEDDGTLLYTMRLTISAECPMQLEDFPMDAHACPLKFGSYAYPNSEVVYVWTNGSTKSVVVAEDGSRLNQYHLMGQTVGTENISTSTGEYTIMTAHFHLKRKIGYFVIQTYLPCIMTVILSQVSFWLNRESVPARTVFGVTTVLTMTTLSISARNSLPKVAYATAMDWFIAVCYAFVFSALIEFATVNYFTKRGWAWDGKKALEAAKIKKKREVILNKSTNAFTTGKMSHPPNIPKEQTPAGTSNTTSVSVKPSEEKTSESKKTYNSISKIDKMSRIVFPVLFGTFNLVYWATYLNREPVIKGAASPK
How it was run: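 Inhibition of [3H]Ro15-1788 binding to human recombinant GABAA receptors stably expressed in L(tk-) cells, alpha subunit combined with beta3 and gamma2. Six to eight test concentrations spaced in half-log units. Ki reported as geometric mean of n = 2-12.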

[5] = Oral bioavailability in rhesus at 1 mg/kg, iv or 1 mg/kg, po; type: ADME, organism-based, Macaca mulatta; conditions: rhesus monkey, in vivo
How it was run: (§1)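 Pharmacokinetics in rat, dog or rhesus after 1 mg/kg iv and 1 mg/kg po dosing. Plasma clearance (mL/min/kg), half-life (h), volume of distribution (L/kg) and oral bioavailability (%) were derived.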

[6] = system: Squirrel monkey; assay: Sedation in squirrel monkey conditioned emotional response test at 10 mg/kg, po; type: functional, organism-based; set-up: dose 10 mg/kg; conditions: Saimiri sciureus
How it was run: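 Squirrel monkeys dosed po in 0.5% methyl cellulose vehicle. Anxiolysis was read as reversal of the suppression of lever pressing caused by a light cue signalling possible electric shock. Sedation was read as the rate of lever pressing for fruit juice reward on an RPI30 schedule. n = 10-11 per group, p < 0.05 versus vehicle.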

[7] = system: Mus musculus; assay: Impairment in mouse rotarod assay upto 10 mg/kg, po; type: functional, organism-based; set-up: dose 10 mg/kg
How it was run: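 Mouse rotarod test for sedation or myorelaxation after oral dosing up to 10 mg/kg. n = 8 per group. Significance versus vehicle at p < 0.05.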

[8] = Plasma clearance in dog at 1 mg/kg, iv or 1 mg/kg, po; type: ADME, organism-based, Canis lupus familiaris; how it was run: as §1
[9] = Volume of distribution in rhesus at 1 mg/kg, iv or 1 mg/kg, po; type: ADME, organism-based, Macaca mulatta; conditions: rhesus monkey, in vivo, read-out: Vdss; how it was run: as §1
[10] = Volume of distribution in rat at 1 mg/kg, iv or 1 mg/kg, po; type: ADME, organism-based; conditions: in vivo, read-out: Vdss
How it was run: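 Rat pharmacokinetics after dosing at 1 mg/kg iv and 1 mg/kg po. Plasma clearance in mL/min/kg, half-life in h and volume of distribution in L/kg.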

Structure (SMILES): CC(C)(O)c1cnn2c(-c3ccc(F)c(-c4c(F)cccc4C#N)c3)cnc2n1
- Efficacy [1]: 3%
- Ki [2]: 0.73 nM
- concentration [3]: 56 nM
- Ki [4]: 1.1 nM
- bioavailability [5]: 29%
- Activity [6]: inactive
- Activity [7]: inactive
- clearance [8]: 4.6 mL/min/kg
- Vd [9]: 2.1 L/kg
- Vd [10]: 2.1 L/kg
